Consider nine compounds from ChEMBL document CHEMBL2177091, “Spirocyclic sulfamides as β-secretase 1 (BACE-1) inhibitors for the treatment of Alzheimer's disease: utilization of structure based drug design, WaterMap, and CNS penetration studies to identify centrally efficacious inhibitors” (J Med Chem, 2012).

One series can be described thus: in vitro. As to conditions: human, liver microsomes. A general note: Microsomes from liver hold many membrane-bound enzymes, among them those of drug oxidation.
Series [1] can be described thus: Ratio of free drug concentration in brain to free drug concentration in plasma in FVB/N mouse at 10 mg/kg, sc after 60 mins. It counts as ADME, organism-based. More on the design: dose 10 mg/kg, route subcutaneous. As to conditions: brain and plasma (free concentrations), read-out: K(p,uu,brain). The gist of the method: (§1)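 Mice dosed 10 mg/kg subcutaneously; plasma and brain exposures taken at 60 min. Unbound fractions determined by equilibrium dialysis.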

Another series has as its system Plasma. As to the kind of experiment: Fraction unbound in FVB/N mouse plasma at 1 uM after 6 hrs by equilibrium dialysis. It counts as ADME, cell-free. Background: Equilibrium dialysis compares concentrations on both sides of a semipermeable membrane.
The nature of series [2]: Ratio of drug uptake in brain to plasma in FVB/N mouse at 10 mg/kg, sc after 60 mins. As to conditions: brain and plasma, read-out: BPR. More on the design: dose 10 mg/kg, route subcutaneous. It counts as ADME, organism-based. Put shortly:
as §1

Series [3] is described as follows: Intrinsic clearance in rat liver microsomes. Format: ADME, Microsome. The following applies: read-out: CLH.

In “in vitro”, `CCc1n[nH]c2ccc(CN3CC[C@@]4(C[C@@H]3C)CN(C)S(=O)(=O)N4c3cccc(F)c3)cc12` registered a CLint scaled of 74.2 mL/min/kg.
Regarding `CC(C)Oc1cccc(CN2CC[C@@]3(C[C@@H]2C)CN(C)S(=O)(=O)N3c2cccc(F)c2)c1`, the Kp uu at 1 h in series [1] was found to be 0.65. For the same compound, the Cp(f) in the series on Plasma was 0.036. For the same compound, in series [2], the Kp at 1 h was determined as 0.97. The figures for the CLint scaled (in series [3]; in the series “in vitro”) were above 65.5 mL/min/kg and above 19 mL/min/kg, respectively.
Consider `CC(C)Oc1cccc(CN2CC[C@]3(CNS(=O)(=O)N3c3cccc(F)c3)C[C@@H]2C)c1`, for which the Kp uu at 1 h in series [1] is 0.22. This compound had a Cp(f) in the series with Plasma of 0.041. In series [2], the Kp at 1 h turned out to be 0.67. Moreover, the CLint scaled in series [3] was above 65.5 mL/min/kg; in the series “in vitro”, above 19 mL/min/kg.
`C[C@H]1C[C@]2(CCN1Cc1ccc(O)c(Cl)c1)CN(C)S(=O)(=O)N2c1cccc(F)c1` returned a CLint scaled in the series “in vitro” of 173 mL/min/kg.
The same measure, in the same setting: as for `C[C@H]1C[C@]2(CCN1Cc1ccc(O)cc1)CN(C)S(=O)(=O)N2c1cccc(F)c1`, the figure is 152 mL/min/kg; as for `CCOc1cc(CN2CC[C@@]3(C[C@@H]2C)CN(C)S(=O)(=O)N3c2cccc(F)c2)ccc1O`, 79.9 mL/min/kg.
On to `CC(C)Oc1cc(CN2CC[C@@]3(C[C@@H]2C)CN(C)S(=O)(=O)N3c2cccc(F)c2)ccc1O`, for which, in series [1], the Kp uu at 1 h is 0.27. For the same compound, in the series with Plasma, the Cp(f) was 0.17. Moreover, in series [2], the Kp at 1 h stood at 0.35. Moreover, the CLint scaled in series [3] came out at 59.7 mL/min/kg; in “in vitro”, 15.4 mL/min/kg.
In the series “in vitro”, `CC(=O)Nc1ccc(CN2CC[C@@]3(C[C@@H]2C)CN(C)S(=O)(=O)N3c2cccc(F)c2)cc1` gave a CLint scaled above 300 mL/min/kg.
In “in vitro”, `C[C@H]1C[C@]2(CCN1Cc1ccc3[nH]ccc3c1)CN(C)S(=O)(=O)N2c1cccc(F)c1` yielded a CLint scaled of 175 mL/min/kg.
